Compound activity (PubChem)
This is a sample that favours compounds with a hit; in the whole collection about 2.4% have one here.
Scp-1 inhibitor: Scp-1 phosphatase inhibitors, primary screen, biochemical, colorimetric, uHTS; Carboxy-terminal domain RNA polymerase II polypeptide A small phosphatase 1 (Homo …; Recombinant Scp1, phosphopeptide, malachite green phosphate absorbance; inhibition, % at 20 µM; 0.88% of 340,000 active; AID 493091, 2011;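 active means inhibition above about 50% at 20 µM, limit read from the data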;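 further: plate controls were DMSO wells with enzyme for no effect and wells lacking enzyme for full effect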
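Test system: SCP-1 catalytic domain; Buffer or medium: Acidic Tris acetate buffer with magnesium and detergent; Also added: Phosphorylated 17-residue peptide substrate; Compound: single 20 µM dose, 1% DMSO; Schedule: enzyme reaction 45 min at room temperature, colour 5 min, stabilisation 30 min; Signal: Phosphate-binding colour reagent, absorbance read at 630 nm.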
NadD inh: inhibitors of S. aureus NadD, primary screen, biochemical, colorimetric, uHTS | Nicotinate-nucleotide adenylyltransferase NadD (Staphylococcus aureus N315) | purified NadD enzyme, colorimetric absorbance read-out | inhibition, % at 20 µM | 0.78% of 360,000 active | AID 602399, 2012; in the data active means inhibition above about 26%
SUMO1-SIM PPI: modulators of SUMO1 protein-protein interactions, primary screen, biochemical, uHTS; Small ubiquitin-related modifier 1 (Homo sapiens), P63165; SUMO1 binding to a labelled peptide, TR-FRET, 1 h; inhibition, % at 20 µM; 0.33% of 360,000 active; AID 602429, 2012; in the data active means inhibition above about 37%
DNMT1 block: human DNMT1 methyltransferase inhibitors, primary screen, biochemical, molecular beacon, fluorescence, HinP1I cleavage, uHTS; AID 588458, 2011; inhibition (reported as % activation of signal), % at 10 µM; 0.83% of 360,000 active; DNA (cytosine-5)-methyltransferase 1 (Homo sapiens), P26358; in the data active means inhibition above about 50%
LMPTP inh: LMPTP phosphatase inhibitors, primary screen, biochemical, fluorescence intensity, uHTS | recombinant LMPTP-A, OMFP fluorogenic substrate | inhibition, % at 20 µM | 0.22% of 360,000 active;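 active means compounds that cut the enzyme signal by at least half of the control window in the single-dose screen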;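 further: plate controls were DMSO wells with enzyme plus substrate for no effect and substrate without enzyme for full effect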
Target sequence (P24666 whole entry, looked up): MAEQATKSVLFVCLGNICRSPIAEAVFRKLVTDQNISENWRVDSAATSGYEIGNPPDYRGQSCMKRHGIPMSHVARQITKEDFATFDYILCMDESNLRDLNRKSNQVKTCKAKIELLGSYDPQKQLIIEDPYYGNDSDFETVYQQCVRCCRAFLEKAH
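Test system – LMPTP-A phosphatase enzyme · Quantity – 0.625 nM LMPTP-A final · Reagent – OMFP substrate, 400 µM final · Dosing – one test concentration per compound, 20 µM, with 3% DMSO overall · Timing – 50 min enzyme reaction at room temperature, protected from light · Detection – fluorescence intensity · Controls – substrate-only low control, DMSO enzyme-plus-substrate high control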
STEP block: STEP phosphatase inhibitors, primary screen, biochemical, fluorescence intensity, uHTS; Tyrosine-protein phosphatase non-receptor type 5 (Homo sapiens), P54829; recombinant STEP, OMFP fluorogenic substrate; inhibition, % at 20 µM; 0.25% of 360,000 active; AID 588621, 2011;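 active means inhibition at 20 µM, scaled per plate between control wells, above about 37%, limit read from the data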;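 further: 0% = DMSO with enzyme and substrate and 100% = substrate only without enzyme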
Target sequence (P54829 whole entry, looked up): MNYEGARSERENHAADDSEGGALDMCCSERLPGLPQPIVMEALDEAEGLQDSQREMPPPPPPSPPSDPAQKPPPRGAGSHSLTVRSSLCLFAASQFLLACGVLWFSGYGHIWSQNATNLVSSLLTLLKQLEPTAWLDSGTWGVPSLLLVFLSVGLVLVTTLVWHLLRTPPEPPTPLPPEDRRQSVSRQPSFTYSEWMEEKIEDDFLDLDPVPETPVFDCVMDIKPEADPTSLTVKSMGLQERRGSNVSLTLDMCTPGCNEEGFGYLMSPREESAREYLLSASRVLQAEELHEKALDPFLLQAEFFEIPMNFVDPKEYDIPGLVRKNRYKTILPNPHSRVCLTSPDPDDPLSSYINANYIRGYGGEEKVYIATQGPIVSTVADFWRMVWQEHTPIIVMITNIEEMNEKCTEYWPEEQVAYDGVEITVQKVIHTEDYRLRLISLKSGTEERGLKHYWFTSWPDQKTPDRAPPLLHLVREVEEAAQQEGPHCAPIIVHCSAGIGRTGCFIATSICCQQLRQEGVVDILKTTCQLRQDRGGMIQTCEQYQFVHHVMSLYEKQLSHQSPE
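System: STEP phosphatase, cell-free reaction; Buffer or medium: Bis-Tris pH 6.0 buffer with DTT, detergent; Incubation: 20 min at room temperature, dark; Measured by: fluorescence, 480/540 nm.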
DNMT1 confirm: DNMT1 methyltransferase inhibitor retest, confirmation, biochemical, molecular beacon, fluorescence, single concentration; inhibition, % at 10 µM; DNMT1 molecular beacon HinP1I cleavage; 8% of 2,300 active; shares compounds with DNMT1 block;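 active means average inhibition of at least 30% in the single-concentration confirmation test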
Beacon interf: counter-screen for DNMT1 inhibitors: spectral interference | shares compounds with DNMT1 block | activation (fluorescence interference), % at 10 µM | DNMT1 molecular beacon spectral interference counterscreen, fluorescence 485/520 | 1% of 2,300 active;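 active means activation of at least 30% at 10 µM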;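 further: DNMT1 catalytic domain with a HinP1I cleavage step and a FAM/dabcyl DNA beacon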
The depositor's hits bear a star; nt = not tested or not shown.

SMILES | Scp-1 inhibitor | NadD inh | SUMO1-SIM PPI | DNMT1 block | LMPTP inh | STEP block | DNMT1 confirm | Beacon interf
COc1ccc(C(=O)CC(=O)C(=O)NCCc2cccc(C)c2)cc1 | -14 | 21 | 1 | 89* | 1 | 0 | 2 | 4
CCn1ccnc1CN(C)Cc1cn(-c2ccc(C)cc2)nc1-c1ccc(F)cc1 | -4 | -6 | -1 | 60* | 2 | 3 | 2 | 6
CCCCNc1c(-c2ccc(OC)c(SC3CCCCC3)c2)nc2ccc(C)cn12 | 23 | 8 | -21 | -17 | 10 | 6 | nt | nt
Cc1cc(/C=C2/SC(=S)N(c3ccc([N+](=O)[O-])cc3)C2=O)c(C)n1-c1cccnc1 | 3 | 17 | -14 | -3 | 2 | 4 | nt | nt
O=C1C(Br)=Cc2cccc3cccc1c23 | -6 | -7 | -31 | 28 | 0 | 0 | nt | nt
CCOC(=O)C1CCN(C(=O)CSc2nccc(C)n2)CC1 | -2 | 1 | 1 | 5 | 0 | 2 | nt | nt
Cc1ccc(/C=C(\CCC(=O)O)c2nc3ccccc3s2)cc1[N+](=O)[O-] | -9 | 6 | -9 | 0 | 0 | 3 | nt | nt
CC(C)(C)OC(=O)NCc1ccc(NC(=O)c2nc[nH]c2C(=O)NCCCCNC(=O)c2[nH]cnc2C(=O)Nc2ccc(CNC(=O)OC(C)(C)C)cc2)cc1 | -4 | 24 | 24 | 61* | -3 | -6 | 0 | 1
COc1ccc(/C(C)=N/Nc2ccc(C(=O)O)cc2)c(OC)c1 | -2 | 0 | 0 | 56* | -2 | -2 | 1 | 5
CCC(=O)Nc1ccc2nc3c(=O)[nH]c(=S)[nH]c3nc2c1 | 67* | 3 | -3 | 55* | 6 | 6 | 4 | 3
Cc1ccc(C(=O)OCC(=O)Nc2sc3c(c2C#N)CCC3)cc1 | -7 | 10 | -1 | 25 | -1 | 8 | nt | nt
NC(=O)c1cc(S(=O)(=O)NCCCc2ccccc2)cs1 | -10 | 0 | 4 | 2 | 0 | 2 | nt | nt
CCn1cc(S(=O)(=O)NCCc2ccc(OC)c(OC)c2)cn1 | 1 | 2 | -2 | 83* | 1 | 0 | 3 | 0
O=C(NNC(=O)c1cccc2ccccc12)c1ccc(Cl)c(Cl)c1 | -3 | -1 | -2 | -5 | 0 | -1 | nt | nt
CSc1ccccc1NC(=O)CSc1n[nH]c(N)n1 | -7 | 2 | -3 | 2 | -2 | 12 | nt | nt
CC1=CC(C)(C)N(C(=O)c2ccccc2)c2ccccc21 | -14 | -7 | -6 | -3 | 0 | 3 | nt | nt
COc1cc(/C=C2\SC(=O)N(c3ccc(Cl)cc3)C2=O)cc([N+](=O)[O-])c1O | 55* | 60* | 106* | 86* | 84* | 97* | -2 | -5
O=C(/C=C/c1ccco1)Nc1scc(-c2ccccc2)c1C(=O)O | 50 | -6 | -5 | 82* | 4 | 19 | 13 | 1
COCCn1c(SCC(=O)Nc2ccc(F)cc2)nc2ccccc2c1=O | -10 | -1 | -1 | 83* | -1 | -1 | 1 | 2
O=C(CNC(=O)Cc1ccccc1)NCC(=O)OCc1ccccc1 | 1 | -5 | 1 | 68* | -1 | 3 | 0 | 3
CC1Cc2nc(SCC(=O)N3CCCC3)n(C)c(=O)c2S1 (stereo unspecified) | 6 | 0 | -2 | 2 | -1 | 1 | nt | nt
CCN(CC)S(=O)(=O)c1cccc(C(=O)N[C@H](C(=O)NC2=NCCS2)C(C)C)c1 | -10 | -1 | 0 | 66* | -2 | -4 | -1 | 2
O=C(C=Cc1ccco1)c1cc(Cl)ccc1O | -8 | -1 | -4 | 15 | 0 | 0 | nt | nt
COc1cccc(/C=N/NC(=O)C(=O)N/N=C/c2cccc(OC)c2O)c1O | -8 | 5 | 1 | 1 | 1 | 1 | nt | nt
Cc1ccc(C2(C(F)(F)F)NC(=O)N3CCN=C3S2)cc1 (stereo unspecified) | -7 | 3 | 35 | 95* | -5 | 3 | 4 | 5
SMILES | Scp-1 inhibitor | NadD inh | SUMO1-SIM PPI | DNMT1 block | LMPTP inh | STEP block | DNMT1 confirm | Beacon interf
Cc1cc(/C=N/Nc2ccc([N+](=O)[O-])cn2)c(C)n1-c1ccc(C(=O)O)cc1 | 57* | 17 | 10 | 61* | 12 | 6 | 4 | 1
COc1ccc(CCN2CC(C(=O)Nc3cccc(C(C)=O)c3)CC2=O)cc1OC (stereo unspecified) | 3 | -3 | 0 | 4 | 1 | 0 | nt | nt
CN(Cc1ccccc1)c1ccc(C(CC(N)=O)NC(=O)Cc2ccc(Br)cc2)cc1[N+](=O)[O-] (stereo unspecified) | -6 | -3 | 4 | 80* | 2 | 4 | -4 | -4
O=C1Nc2ccc3c(c2C1=Cc1cc2c(cc1Br)OCO2)OCO3 | 15 | 9 | 1 | 67* | 21 | 3 | 1 | 1
Cc1onc(-c2ccccc2)c1C(=O)Nc1nnc(-c2ccncc2)s1 | -4 | -6 | 13 | 1 | 1 | -2 | nt | nt
NC(=O)CC(NC(=O)Cc1ccc(Br)cc1)c1ccc(N2CCC(Br)CC2)c([N+](=O)[O-])c1 (stereo unspecified) | 4 | -4 | -2 | 77* | 1 | 1 | -4 | -3
Nc1ccc2nc(-c3cc(Cl)c(N)c(Cl)c3)[nH]c2c1 | -1 | 15 | 8 | 6 | 14 | -2 | nt | nt
C=CCCC(=O)Nc1nc(C)c(-c2csc(Nc3cc(OC)ccc3OC)n2)s1 | 4 | 22 | 0 | -29 | 1 | 1 | nt | nt
CC1(C(=O)NNC(=O)c2ccc(=O)oc2)CC1Br (stereo unspecified) | 28 | 15 | 21 | 75* | -1 | 8 | 4 | 3
O=C(CN1CCc2ccccc21)NCc1ccc2c(c1)OCO2 | -1 | -2 | 22 | -8 | 1 | -2 | nt | nt
Cc1cc(NC(=O)CSc2cn(CCNC(=O)c3ccccc3)c3ccccc23)no1 | 39 | -5 | 7 | 72* | 4 | 6 | 7 | 0
CCC(=O)c1ccc(OCC(O)CN2CCN(c3ccccn3)CC2)cc1 (stereo unspecified) | 0 | -5 | -8 | 2 | -2 | -2 | nt | nt
